Data from publication PMC6130848 (Circulation. Cardiovascular imaging, 2018).
Residues, ends and D or L forms follow the SMILES beside them. No end group written: not given here. *: point of attachment. DOTA = O=C(O)CN1CCN(CC(=O)O)CCN(CC(=O)*)CCN(CC(=O)O)CC1

Assays:
[1] = test system: diseased vessel sections; parameters: species or system mouse; conditions: 200nM, 24h, 4°C
Procedure, shortened: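 Vessel sections incubated with rhodamine-labelled tropoelastin-binding peptide (200nM solution) for 24h at 4°C, then counterstained for nuclei with Hoechst (1:3000, 15 min, room temperature). Kept shielded from light throughout and mounted in Mowiol medium containing 2.5% DABCO. Read-out by fluorescent microscopy.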

[2] = target: T1, tropoelastin (Homo sapiens, UniProt P15502); assay type: binding
T1 sequence (P15502 27-786): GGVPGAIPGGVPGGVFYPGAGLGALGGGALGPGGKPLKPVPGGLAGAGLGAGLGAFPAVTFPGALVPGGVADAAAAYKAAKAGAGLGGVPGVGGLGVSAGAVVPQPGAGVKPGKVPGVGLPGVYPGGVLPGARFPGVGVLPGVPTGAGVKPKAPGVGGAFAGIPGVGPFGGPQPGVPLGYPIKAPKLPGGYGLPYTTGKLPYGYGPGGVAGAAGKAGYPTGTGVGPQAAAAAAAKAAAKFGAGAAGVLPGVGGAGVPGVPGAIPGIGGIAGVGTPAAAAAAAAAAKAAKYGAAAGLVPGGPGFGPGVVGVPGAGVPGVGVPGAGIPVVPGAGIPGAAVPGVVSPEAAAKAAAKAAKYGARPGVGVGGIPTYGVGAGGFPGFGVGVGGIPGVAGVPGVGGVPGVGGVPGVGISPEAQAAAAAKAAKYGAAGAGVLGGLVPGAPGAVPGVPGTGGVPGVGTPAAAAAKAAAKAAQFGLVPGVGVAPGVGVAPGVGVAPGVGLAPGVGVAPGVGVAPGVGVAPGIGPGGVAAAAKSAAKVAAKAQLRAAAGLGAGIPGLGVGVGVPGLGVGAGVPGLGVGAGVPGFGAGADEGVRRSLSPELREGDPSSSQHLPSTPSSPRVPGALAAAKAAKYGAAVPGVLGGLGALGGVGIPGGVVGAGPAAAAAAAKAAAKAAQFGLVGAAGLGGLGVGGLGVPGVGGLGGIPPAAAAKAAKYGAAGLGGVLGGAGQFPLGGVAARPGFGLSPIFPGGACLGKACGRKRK

[3] = test system: tropoelastin, mature elastin, collagen I, fibronectin, human serum albumin; assay type: binding; conditions: Eu-labelled probes, in vitro
[4] = assay type: in vivo; conditions: biodistribution of ^64Cu-labeled probes
[5] = test system: vessel wall tropoelastin of ApoE^-/- mice; conditions: feed or water, 40 mg/kg, 2016 h
[6] = test system: vessel wall tropoelastin of ApoE^-/- mice; conditions: 2016 h
[7] = tissue and species not stated; cited from earlier work
[8] = 20MHz, 37°C; cited from earlier work

VVGSPSAQDEASPLS
fluorescent signal in tropoelastin-rich areas of diseased vessels [1]: fluorescent signal

CC(C)C[C@H](NC(=O)[C@@H]1CCCN1C(=O)[C@H](CO)NC(=O)[C@H](C)NC(=O)[C@H](CCC(=O)O)NC(=O)[C@H](CC(=O)O)NC(=O)[C@H](CCC(N)=O)NC(=O)[C@H](C)NC(=O)[C@H](CO)NC(=O)[C@@H]1CCCN1C(=O)[C@H](CO)NC(=O)CNC(=O)[C@@H](NC(=O)[C@@H](NC(=O)CN1CCN(CC(=O)O)CCN(CC(=O)O)CCN(CC(=O)O)CC1)C(C)C)C(C)C)C(=O)N[C@@H](CO)C(=O)O [(Eu-DOTA)-VVGS] ({DOTA}-VVGSPSAQDEASPLS-OH)
binding to tropoelastin [2]: 64±7% | selectivity towards tropoelastin compared with collagen I, fibronectin and HSA [3]: high selectivity

CC(C)[C@H](NC(=O)[C@H](Cc1c[nH]cn1)NC(=O)[C@H](CC(=O)O)NC(=O)[C@@H]1CCCN1C(=O)[C@H](Cc1ccc(O)cc1)NC(=O)[C@@H](N)CCCCNC(=O)CN1CCN(CC(=O)O)CCN(CC(=O)O)CCN(CC(=O)O)CC1)C(=O)N[C@@H](CCC(N)=O)C(=O)N[C@@H](Cc1ccc(O)cc1)C(=O)N[C@H](C(=O)N[C@@H](Cc1c[nH]cn1)C(=O)N[C@@H](Cc1ccc(O)cc1)C(=O)O)[C@@H](C)O [K(^64Cu-DOTA)-YPDH, metal not drawn] (H-K(DOTA)YPDHVQYTHY-OH)
liver uptake [4]: some liver uptake

CC(C)[C@H](NC(=O)[C@H](Cc1c[nH]cn1)NC(=O)[C@H](CC(=O)O)NC(=O)[C@@H]1CCCN1C(=O)[C@H](Cc1ccc(O)cc1)NC(=O)[C@@H](N)CCCCNC(=O)CN1CCN(CC(=O)O)CCN(CC(=O)O)CCN(CC(=O)O)CC1)C(=O)N[C@@H](CCC(N)=O)C(=O)N[C@@H](Cc1ccc(O)cc1)C(=O)N[C@H](C(=O)N[C@@H](Cc1c[nH]cn1)C(=O)N[C@@H](Cc1ccc(O)cc1)C(=O)O)[C@@H](C)O [K(Eu-DOTA)-YPDH] (H-K(DOTA)YPDHVQYTHY-OH)
binding to tropoelastin [2]: 84± 4% | selectivity towards tropoelastin compared with collagen I, fibronectin and HSA [3]: high selectivity

CC[C@H](C)C(=O)O[C@H]1C[C@H](O)C=C2C=C[C@H](C)[C@H](CC[C@@H](O)C[C@@H](O)CC(=O)O)[C@H]21 [statin, pravastatin]
% tropoelastin (immunopositive area/vessel wall area) [5]: 11.41±0.35% | vessel wall tropoelastin concentration (western blotting) [6]: 1.17±0.09 mg/gr tissue

{DOTA}-VVGSPSAQDEASPLS [(^64Cu –DOTA)-VVGS]
uptake [7]: 7.2 %ID/g

O=C([O-])CN(CCN(CC(=O)[O-])CC(=O)O)CCN(CC(=O)[O-])CC(=O)O.[Gd+3] [Gd-DTPA]
relaxivity r1 [8]: 4.02 mM⁻¹ s⁻¹
